Only some compounds are listed: those with a hit (about 2.1% of all), similar ones and a draw of the others.
MC4R antagonist = human MC4R antagonism in cAMP assay; P32245; MC4R-expressing cells, MTII-stimulated cAMP, LANCE TR-FRET; inhibition, % at 6.5 µM; 360,000 compounds, 0.48% hits;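 active = inhibition above its plate's cutoff, the mean of tested wells on that plate plus 3 SD, cut at about 29% in these data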
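Material – human MC4R-expressing U2OS cells · Repeats – no replicates · Detection – TR-FRET with Eu-cAMP and labeled anti-cAMP, 671 nm · Times – compound 30 min, challenge 1 h, detection 1 h · Compound – single nominal compound dose of 6.5 µM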
MC4R ag barr = activates human MC4R beta-arrestin recruitment; 360,000 compounds, 0.98% hits; P32245; activation, % at 8.9 µM; AID 540308; U2OS MC4R beta-arrestin complementation, luminescence; percent of melanotan II response, DMSO zero;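 active = activation above a per-plate cutoff, the mean activation of sample wells on that plate plus 3 SD, cut at about 8% in these data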
SMARCA2 activ = SMARCA2 function activation, primary screen; MG213 cells, MMTV-luciferase reporter, dexamethasone, overnight; activation, % at 9.1 µM; 370,000 compounds, 1% hits; in the data active = activation above about 7.8%
CFTR F508del cor = correctors of CFTR F508del function in bronchial epithelial cells; activity (quench increase), % at 7.58 µM; 350,000 compounds, 0.36% hits; CFBE cells, YFP halide quenching; stimulated with forskolin plus potentiator P3; % fluorescence drop versus neutral controls;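 active = mean added fluorescence quench of at least 8% versus neutral control, with both replicates also reaching 8%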;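 also: cells transiently co-express mutant CFTR-F508del with the halide-sensitive YFP; corrector assay measuring rescue of mutant channel to the surface after 24 h compound exposure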
MC4R barr ag = human MC4R beta-arrestin agonism confirmation; shares compounds with MC4R ag barr; U2OS MC4R beta-arrestin recruitment, luminescence; scaled DMSO 0%, Melanotan II 100%; activation, % at 8.9 µM; 2,400 compounds, 31% hits; AID 602192;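 active = mean activation across replicates above the hit cutoff set in the earlier primary screen, cut at about 8% in these data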
MOR DOR agonist = OPRM1-OPRD1 heterodimer agonism counter-screen; shares compounds with MC4R ag barr; U2OS PathHunter beta-arrestin, beta-gal luminescence; percent of deltorphin B response, DMSO zero; activation, % at 9.2 µM; 2,400 compounds, 5.8% hits; AID 602194;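 active = mean activation across replicates exceeds the hit threshold derived in the earlier primary screen, cut at about 18% in these data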
Target sequence (P35372 whole entry, looked up): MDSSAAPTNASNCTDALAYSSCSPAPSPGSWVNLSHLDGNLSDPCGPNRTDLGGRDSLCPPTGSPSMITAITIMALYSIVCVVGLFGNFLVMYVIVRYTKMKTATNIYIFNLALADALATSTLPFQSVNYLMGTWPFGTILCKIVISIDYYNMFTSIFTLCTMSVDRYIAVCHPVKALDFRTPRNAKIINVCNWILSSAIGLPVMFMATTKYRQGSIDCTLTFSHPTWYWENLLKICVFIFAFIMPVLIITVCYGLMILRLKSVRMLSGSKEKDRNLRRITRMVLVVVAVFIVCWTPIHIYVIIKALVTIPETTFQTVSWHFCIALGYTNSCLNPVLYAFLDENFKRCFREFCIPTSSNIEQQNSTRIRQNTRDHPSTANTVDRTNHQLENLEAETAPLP
Target sequence (P41143 whole entry, looked up): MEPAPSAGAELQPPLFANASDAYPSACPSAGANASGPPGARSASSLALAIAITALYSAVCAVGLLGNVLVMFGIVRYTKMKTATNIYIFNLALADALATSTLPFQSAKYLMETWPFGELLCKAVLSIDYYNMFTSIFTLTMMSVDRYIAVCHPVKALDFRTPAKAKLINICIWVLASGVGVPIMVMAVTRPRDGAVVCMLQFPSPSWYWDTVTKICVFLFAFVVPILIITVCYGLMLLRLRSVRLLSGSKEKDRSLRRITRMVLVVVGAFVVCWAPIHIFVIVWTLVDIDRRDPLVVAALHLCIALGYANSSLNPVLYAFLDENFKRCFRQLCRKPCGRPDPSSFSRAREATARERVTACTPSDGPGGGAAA
Numbers stand for hits; 0 = inactive; - = no result given; ! = not confirmed by another sample.

SMILES	MC4R antagonist	MC4R ag barr	SMARCA2 activ	CFTR F508del cor	MC4R barr ag	MOR DOR agonist
NC(c1csc(NC(=O)Nc2cccc(Cl)c2)n1)C1CCCCC1 (configuration not stated)	0	13.2	0	0	20.0	0
COCC(=O)Nc1ccc2c(c1)[C@@H]1C[C@@H](CC(=O)NCc3ccc(Cl)cc3)O[C@@H](CO)[C@@H]1O2	-	-	-	0	-	-
CCc1ccc(C2CC(c3ccc(F)cc3)Nc3nc(N)nn32)cc1 (configuration not stated)	0	24.7	0	0	17.3	0
COc1ccc2c3c(n(C)c2c1)[C@H](CO)N(C(=O)Cc1ccccn1)CC31CCN(CC2CCCCC2)CC1	-	-	-	0	-	-
CCOc1cc(CNCCc2ccc(S(N)(=O)=O)cc2)ccc1OCc1ccc(Cl)cc1	0	12.1	0	-	70.6	58.3
O=C(NC(=S)NCc1ccc(-c2nc3ccccc3s2)cc1)c1ccco1	0	28.1	0	-	0	0
Cc1ccc(OCC(=O)Nc2cccc(-c3nnc(-c4ccccc4)o3)c2)c(C)c1	0	35.0	0	-	0	0
O=C(CN1C(=O)NC2(CCc3ccccc32)C1=O)Nc1cccc(Cl)c1 (configuration not stated)	0	0	0	0	-	-
C[C@@H]1CCCCO[C@@H](CN(C)Cc2ccccc2)[C@H](C)CN([C@@H](C)CO)C(=O)c2cc(NC(=O)Nc3ccc(C(F)(F)F)cc3)ccc2O1	-	-	-	0	-	-
O=c1c2ccccc2nnn1Cc1ccccc1	0	0	0	0	-	-
Cc1csc(NC(=O)c2cc(-c3ccccc3)nc3ccccc23)n1	0	12.3	0	-	0	0
CCCN1C[C@H](C)[C@H](OC)CN(C)C(=O)c2cc(NC(=O)Nc3ccccc3F)ccc2OC[C@@H]1C	-	-	-	0	-	-
Cc1cccc(C)c1N1C(=O)c2cccc([N+](=O)[O-])c2C1=O	0	0	0	-	-	-
CCOc1ccc(OCCSc2nc(C)cc(=O)[nH]2)cc1	0	0	0	-	-	-
C[C@@H]1CN([C@H](C)CO)C(=O)c2cccc(NS(=O)(=O)c3cccs3)c2O[C@H]1CN(C)S(=O)(=O)c1ccc(F)cc1	-	-	-	0	-	-
O=C(COc1cc(Cl)c(Cl)cc1Cl)Nc1cccc(O)c1	0	20	0	0	0	0
Cc1ccc(C)c(N2CCN(CCCNC(=O)Cn3cccc3C(=O)c3ccccc3C)CC2)c1	0	12.0	0	0	13.6	0
COc1c(C(=O)Nc2ccc(Br)cn2)ccc2ccccc12	0	12.0	0	0	0	0
COCc1cc(C)nc(OCC(=O)N/N=C/c2ccc(-c3cc([N+](=O)[O-])ccc3C)o2)c1C#N	0	0	0	-	-	-
COc1ccc2c3c([nH]c2c1)[C@H](CO)N(CC1CC1)CC31CCN(C(=O)c2ccccc2F)CC1	-	-	-	0	-	-
CC1CCCN(S(=O)(=O)c2ccc(C(=O)Nc3ccccc3-c3nc4ccccc4[nH]3)cc2)C1 (configuration not stated)	0	0	0	-	-	-
NC1=NC(=O)/C(=C/c2c(OS(=O)(=O)c3ccc(Cl)cc3)ccc3ccccc23)S1	0	9.6	0	0	0	0
CCCCCCCCCCOC(=O)Cn1c(COc2ccc(OC)cc2)[n+](C)c2ccccc21	0	34.7	-	-	18.7	23.9!
CCCCCCCCCCOC(=O)Cn1c(COc2ccccc2)[n+](C)c2ccccc21	0	18.1	0	0	29.1	22.8
CN(C)c1ccc(/C=C(\C#N)C(=O)OCC(=O)N(C)C2CCS(=O)(=O)C2)cc1 (configuration not stated)	0	0	0	0	-	-
SMILES	MC4R antagonist	MC4R ag barr	SMARCA2 activ	CFTR F508del cor	MC4R barr ag	MOR DOR agonist
COc1cccc(CNS(=O)(=O)c2c(C(=O)N3CCCCC3)c(C)n(C)c2C)c1	0	0	0	0	-	-
COc1ccc(Nc2nc(N3CCCCC3)c3ccccc3n2)cc1	0	0	0	-	-	-
CCOC(=O)c1ccc(NC(=O)CSc2nnc(-c3cccs3)n2CC)cc1	0	0	0	-	-	-
Cc1ccc(C(C)C)c(OCc2nn(CC(=O)c3ccc(OC(F)F)cc3)c3[n+]2CCCCC3)c1	0	20	-	-	14	25
O=C(CCN1C(=O)/C(=C\c2ccccc2)SC1=S)NNC(=O)c1ccccc1O	0	10.3	0	0	0	0
COc1ccccc1C(c1c(N)n(C)c(=O)n(C)c1=O)C(C)[N+](=O)[O-] (configuration not stated)	0	0	0	0	-	-
COc1ccc(-c2cn(CC[C@H]3CC[C@H](NC(=O)NC(C)C)[C@H](CO)O3)nn2)cc1	-	-	-	0	-	-
O=c1[nH]c(SCCOc2cccc3ccccc23)nc2ccccc12	0	10.4	0	0	0	0
Cc1ccc(SCn2nnc3ccccc3c2=O)c(C)c1	0	0	0	0	-	-
CCOC(=O)c1ccc(NC(=S)Nc2cccc(C)n2)cc1	0	22	0	-	0	0
Cc1ccccc1/C=N/n1c(-c2cc(-c3ccccc3)n[nH]2)n[nH]c1=S	0	13.1	0	0	0	0
Cc1ccsc1/C=N/n1c(-c2cc(-c3ccccc3)n[nH]2)n[nH]c1=S	0	11.8	0	0	0	0
CCCNC(=O)N[C@@H]1CC[C@H](CCn2cc(-c3cccc(F)c3)nn2)O[C@@H]1CO	-	-	-	0	-	-
COc1cccc(C(=O)Nc2cc(C(=O)NCCc3ccccc3)ccc2Cl)c1	0	0	0	0	-	-
O=C(OCc1cc(=O)n2c(n1)sc1ccccc12)c1ccc(O)cc1O	0	16.7	0	0	0	0
COc1ccc(S(=O)(=O)Nc2ccc3c(c2)C(=O)N([C@H](C)CO)C[C@@H](C)[C@H](CN(C)C(=O)Cc2ccccc2)OCCCC[C@H](C)O3)cc1	-	-	-	0	-	-
COc1cccc(NC(=O)N(C)C[C@H]2Oc3cc(/C=C/c4ccccc4)ccc3S(=O)(=O)N([C@@H](C)CO)C[C@H]2C)c1	-	-	-	0	-	-
COc1ccc(-c2nc(C#N)c(NCc3ccccc3Cl)o2)cc1OC	0	12.9	0	0	0	0
COc1ccccc1CCNC(=O)c1cc(-c2ccncc2)nc2ccc(Br)cc12	0	18.1	0	0	10.4	0
C/C(=N\NC(=O)c1sccc1C)c1cccnc1	0	0	0	0	-	-
O=C(CNC(=S)NC(=O)c1ccc(Br)o1)c1ccccc1	0	11.4	0	-	0	0
COc1cc(NC(=O)c2ccc(C)cc2)c(OC)cc1NC(=O)CN1CCCCC1	0	0	0	-	-	-
O=C(O)COc1ccccc1/C=N/NC(=O)c1cc(-c2ccccc2)nc2ccccc12	0	0	0	0	-	-
Cc1cc(NC(=O)c2ccc(C)c([N+](=O)[O-])c2)no1	0	0	0	0	-	-
C/C(=N\N=C1\NC(=O)C(CC(=O)Nc2ccc(C)c(Cl)c2)S1)C(C)(C)C (configuration not stated)	0	15.7	0	-	0	0

Source: PubChem
